Calls of active or inactive are those of the source. The calls are words filed in the database; no cut-off is given here.
What was measured:
[1] = tested on: HCC 2998; assay: Growth inhibition of human HCC2998 cells at 10 uM after 48 hrs by SRB assay; assay type: functional
In short: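 Cells grown in RPMI 1640 with 5% FBS and 2 mM L-glutamine, plated at 5000–40,000 cells/well by doubling time and preincubated 24 h (37 °C, 5% CO2); a time-zero plate is TCA-fixed. Single dose added, then 48 h incubation. Fixed with cold TCA, stained with 0.4% SRB, dye solubilized in 10 mM Tris base, absorbance at 515 nm; percent growth vs time-zero and untreated control.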

[2] = tested on: DNA; assay: Binding affinity to calf thymus DNA assessed as DNA intercalation at 50 uM by UV-visible spectrophotometry; assay type: nucleic-acid assay; conditions: Bos taurus
In short: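 ct-DNA titrated (4–100 µM) into phosphate-buffered solution (pH 7.0) of compound at 50 µM; absorption spectra recorded by UV–visible spectrophotometry, tracking band shift and hypochromism.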

[3] = tested on: DNA; assay: Binding affinity to calf thymus DNA assessed as DNA intercalation at 50 uM by fluorescence spectrophotometry; assay type: nucleic-acid assay; conditions: Bos taurus
In short: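 Fluorescence titration: increasing ct-DNA added to compound in phosphate buffer (pH 7.0); decrease in emission band at 500 nm monitored; binding constant derived from titration data by Benesi–Hildebrand method.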

[4] = tested on: DNA; assay: Binding affinity to calf thymus DNA assessed as change in melting temperature by thermal denaturation assay; assay type: nucleic-acid assay; conditions: Bos taurus

Row | SMILES | growth inhibition (GI) [1] | Activity [2] | Activity [3] | ΔTm [4] [°C]
1 | O=c1[nH]cc(F)c(=O)[nH]1 [FLUOROURACIL] | Active |  |  | 
2 | Nc1ccc(Sc2ccc3c4c2cccc4c(=O)n2c4ccccc4nc32)cc1 |  | Active | Active | 8.2
